Shown are actives, neighbours in structure and some others; about 2.8% of the full set was active somewhere.
pCIP destab – lowers stability of the mouse p/CIP coactivator protein; Q05BA5; F442A p/CIP-EGFP cells, EGFP fluorescence, 16 h; decrease of EGFP signal, % at 10 µM; 290,000 tested, 0.01% active; AID 1984;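 active = EGFP signal decrease of at least 30% at 10 µM or well 3 SD below plate mean, unless failing retest; inactive = the rest, including hits failing retest or dose response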
AI-2 QS mod – Vibrio harveyi AI-2 quorum sensing modulation | Vibrio harveyi JMH597 AI-2 luminescence/OD600 ratio, 9 h; active compounds read low; strain lacks LuxN and CqsS sensors; 0 = neutral-control median | activity change, % at 7.5 µM | 300,000 tested, 0.4% active; in the data active = activity change below about -75%, passing the limit was not always enough; inconclusive = no clear call, values can overlap the other calls;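 also: luminescence divided by OD600 gain over 9 h not by final OD600 alone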
T cruzi inh – blocks replication of Trypanosoma cruzi. T. cruzi beta-gal in NIH3T3, luminescence, 90 h. inhibition, % (concentration not given with the values). 300,000 tested, 1.4% active. AID 1885;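 active = mean inhibition across valid replicates above about 55%, limit read from the data; inconclusive = mean below that limit but half or more replicates reach it; inactive = mean below it, under half of replicates reach it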;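 also: signal also drops with host cell toxicity which is not excluded here; higher percent means less beta-gal luminescence so fewer parasites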
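Test system: β-gal T. cruzi (Tulahuen C4) inside NIH/3T3 cells / Quantity: 5,000 cells/well / Measured by: luminescence from GalScreen with 0.05% NP40, read after 60 min / Medium: DMEM plus 2% FBS / Measure: parasite load inhibition, % / Reagent: Tulahuen C4 trypomastigotes, 5000/well / Schedule: co-culture of at least 90 h after 3 h attachment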
UBC13 polyUb – blocks human UBC13 polyubiquitin chain formation; inhibition, % at 20 µM; 330,000 tested, 0.47% active; TR-FRET; P61088; AID 485273; in the data active = inhibition above about 45%, passing the limit was not always enough; inconclusive = no clear call, values can overlap the other calls
Target sequence (P61088 whole entry, looked up): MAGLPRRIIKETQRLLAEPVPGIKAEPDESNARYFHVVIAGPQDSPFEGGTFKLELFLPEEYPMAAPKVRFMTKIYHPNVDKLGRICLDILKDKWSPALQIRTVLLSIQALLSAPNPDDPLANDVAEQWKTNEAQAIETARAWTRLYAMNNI
PP1 inh – blocks human PP1-alpha phosphatase, a PP5 counter-screen; P62136; purified PP1alpha, OMFP fluorescence; inhibition, % at 6.7 µM; 320,000 tested, 0.9% active; AID 2235;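 active = inhibition above the mean inhibition of all tested compounds plus 3 SD, computed separately for each screening campaign, cut at about 15% in these data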
Target sequence (P62136 whole entry, looked up): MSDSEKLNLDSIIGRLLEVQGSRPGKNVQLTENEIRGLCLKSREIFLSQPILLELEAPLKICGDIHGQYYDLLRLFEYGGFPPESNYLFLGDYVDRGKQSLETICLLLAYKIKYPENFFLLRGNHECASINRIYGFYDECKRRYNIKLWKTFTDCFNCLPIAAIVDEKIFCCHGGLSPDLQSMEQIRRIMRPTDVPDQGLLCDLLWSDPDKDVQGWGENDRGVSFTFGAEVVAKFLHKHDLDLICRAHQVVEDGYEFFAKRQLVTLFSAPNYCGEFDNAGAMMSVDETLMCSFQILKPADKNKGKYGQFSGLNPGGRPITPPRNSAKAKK
Large screens that a line does not name were inactive.

Cc1cccc(N2CCN(Cc3ccc([N+](=O)[O-])o3)CC2)c1C	T cruzi inh 58
Cc1c(C(=O)NCc2ccc3c(c2)OCO3)oc2ccc(S(=O)(=O)N3CCC(C)CC3)cc12	T cruzi inh 55.8
CCOc1ccc(NC(=O)CCSc2nc3c(c(CC)c2C#N)C(=O)CC(C)(C)C3)cc1	T cruzi inh 55
Brc1ccc2c(c1)OCCOCCOc1cc(Br)ccc1OCCOCCOCCO2	T cruzi inh 65
O=C(C1=C[C@@H](c2ccc(Br)cc2)C[C@@H](OCc2ccc(CO)cc2)O1)N1CCN(Cc2ccccc2)CC1	none
CNC(=O)NC(=O)C(OC(=O)CCNS(=O)(=O)c1ccccc1)c1ccccc1 (stereo unspecified)	none
CCc1ccc2nc(N(CCCN(C)C)C(=O)c3ccc(S(=O)(=O)N4CCCC4)cc3)sc2c1	none
Nc1nc(CCl)nc(Nc2cccc3ccccc23)n1	T cruzi inh 70
Cc1c(CCC(=O)NCCCCCC(=O)O)c(=O)oc2c(C)c3oc4c(c3cc12)CCCC4	none (no result: PP1 inh)
CCOC(=O)c1sc(Nc2ccc(OCC)cc2)nc1C	none
Cc1cc(NC(=O)COC(=O)c2c(C)noc2C)ccc1Br	AI-2 QS mod -91
O=C(CCc1ccc(Oc2cc([N+](=O)[O-])cc([N+](=O)[O-])c2)cc1)NC1CCCC1	T cruzi inh 63
CCCc1cc(=O)[nH]c(SCC(=O)Nc2cccc(S(=O)(=O)N3CCOCC3)c2)n1	none (no result: pCIP destab, AI-2 QS mod, T cruzi inh)
CC(C)(CCl)C(=O)Nc1ccnc(-c2ccncc2)n1	none
CCn1c(=O)cc(SCC(=O)Nc2cccc(C)n2)c2ccccc21	none
COc1cccc(CN(Cc2ccco2)C(c2ccc(F)cc2)c2nnnn2C(C)(C)C)c1 (stereo unspecified)	none
CCn1cc([N+](=O)[O-])c(=O)c2cc(F)c(N3CCOCC3)cc21	none
O=c1cc(CN2CCN(C/C=C/c3ccccc3)CC2)c2cc(O)c(-c3ccccc3)cc2o1	none
CC(C)Cn1cnc2c(c(-c3ccccc3)c(-c3ccccc3)n2Cc2ccco2)c1=N	T cruzi inh 60
COc1ccc(OC)c(NC(=O)C2CCCC2)c1	none
CCOC(=O)C1=C(CSc2nc3c(cc2C#N)CCC3)OC(N)=C(C#N)C1c1ccccc1 (stereo unspecified)	none
O=C(CNC(=O)c1cccs1)NCC(=O)OCc1c(Cl)cccc1Cl	none
CCCCCCCNC(=O)C1(CC2CC(c3cccc(Br)c3)=NO2)CCN(C(=O)c2ccccc2)CC1 (stereo unspecified)	T cruzi inh 61 (no result: pCIP destab)
O=S(=O)(CC(CN1CCCCC1)N1CCCCC1)c1ccc2ccccc2c1 (stereo unspecified)	T cruzi inh 71 (no result: UBC13 polyUb, PP1 inh)
Cc1ccc(CCNC(=O)C2CCC(=O)N(CC3CCCCC3)C2)cc1 (stereo unspecified)	none
CCOc1ccccc1C(=O)Nn1c(C2CCC2)nc2ccccc2c1=O	none
CC(=O)c1cccc(NC(=O)CSc2ncc(C(=O)Nc3ccccc3)c(=O)n2C)c1	UBC13 polyUb 73 (no result: pCIP destab)
c1ccc(CCn2nnnc2C(c2cccnc2)N2CCN(c3nc4ccccc4s3)CC2)cc1 (stereo unspecified)	T cruzi inh 60
O=C(O)c1ccc(Cl)c(NCc2cccnc2)c1	none
S=c1[nH]nc(-c2ccccn2)n1/N=C/c1ccc(Br)s1	PP1 inh 17.0
O=C(N/N=C/c1ccc([N+](=O)[O-])s1)c1cccc(Br)c1	T cruzi inh 93
Cc1c(F)cccc1NS(=O)(=O)c1ccc2c(c1)c(C)cc(=O)n2C	none
COc1ccc(CNN2CCCCC2C(=O)Nc2ccc(OC)c(OCC(C)C)c2)cc1OC (stereo unspecified)	T cruzi inh 57.5
O=C(NCc1ccccc1)C(=O)NCC1OCCN1S(=O)(=O)c1ccc([N+](=O)[O-])cc1 (stereo unspecified)	T cruzi inh 60
COc1ccc2c(CC(=O)OCC(=O)Nc3cccc(C)c3)coc2c1	none (no result: pCIP destab, AI-2 QS mod, T cruzi inh)
Cc1ccc(C(=O)Nc2ccc(N3CCN(C)CC3)cc2)c(Cl)c1	none
COc1ccc(OC)c(Nc2nc(N)nc(-c3cc4ccccc4o3)n2)c1	PP1 inh 16
CCN1CCN(C(C)C(=O)NC2CCCCC2)CC1 (stereo unspecified)	none
COc1cccc(NC(=O)CNC(=O)N2CC(=O)Nc3ccccc32)c1	none
NS(=O)(=O)c1ccc(Nc2nc(-c3cccc([N+](=O)[O-])c3)cs2)cc1	T cruzi inh 58
O=C(c1ccc(Br)cc1)c1cn[nH]c1-c1ccccc1O	AI-2 QS mod -80.8
CC(C)Cn1c(N)c(C(=O)COC(=O)c2cc(-c3ccco3)nc3ccccc23)c(=O)n(C)c1=O	none
OCCCn1c(-c2ccccc2)nc(=S)c2c1CCCC2	none
N=c1c2c(-c3ccccc3)c(-c3ccccc3)oc2ncn1CCCN1CCOCC1	none
Cn1c(=O)c(C(=O)COC(=O)c2cc(-c3ccco3)nc3ccccc23)c(N)n(Cc2ccccc2)c1=O	PP1 inh 19
CC(=O)NC1C(=O)N(CCN2CCOCC2)c2ccc(C)cc21 (stereo unspecified)	PP1 inh 57.4 (no result: UBC13 polyUb)
Cn1nccc1C(=O)N/N=C/c1c(O)ccc2ccccc12	none
CCOc1ccc(-n2c(-c3ccc(OC)cc3)c[n+]3c2CCCCC3)cc1	none
Cc1scc(C(=O)N/N=C/c2ccc([N+](=O)[O-])o2)c1C	AI-2 QS mod -91
C[C@H](CO)N1C[C@H](C)[C@@H](CN(C)CC2CCCCC2)Oc2ccc(NC(=O)Cn3cnnn3)cc2C1=O	none (no result: pCIP destab, AI-2 QS mod, T cruzi inh, PP1 inh)
Cc1ccnc(NC(c2ccsc2)c2ccc3ccc(C)nc3c2O)c1 (stereo unspecified)	T cruzi inh 62.6
CC1CCN(C(=O)C(=O)c2cn(CC(=O)N3CCCCCC3)c3ccccc23)CC1	T cruzi inh 55
CCN(CC)CCN(C(=O)c1ccc(S(=O)(=O)N(C)C2CCCCC2)cc1)c1nc2ccc(OC)cc2s1	T cruzi inh 65
CC(C)OC(=O)c1cn(-c2ccccc2)nc1-c1ccco1	T cruzi inh 56
OCCCCNCc1ccc(OCc2ccc(Cl)cc2)cc1	T cruzi inh 57
CCOC(=O)c1c(NC(=O)Cc2ccccc2)sc2c1CCN(C)C2	T cruzi inh 55
COc1ccc(C(C(=O)OC(C)CN(C)C)c2ccccc2)cc1 (stereo unspecified)	none
CCn1cc(C(=O)O)c(=O)c2cc(F)c(N3CCN(S(=O)(=O)c4ccc5c(c4)OCCO5)CC3)cc21	none
CC(=O)c1cccc(CN2CCCC(C(=O)c3ccc4c(c3)OCO4)C2)c1 (stereo unspecified)	none
O=C(Nc1ccccc1)Nc1ccccc1-n1ccnc1	T cruzi inh 61
O=[N+]([O-])c1cc([N+](=O)[O-])c2c(=Nc3ccccc3)n(-c3ccccc3)n(O)c2c1	T cruzi inh 58
CC(C)OC(=O)n1c(=S)oc2ccccc21	none
O=C(CN1C(=O)NC2(CCCCC2)C1=O)Nc1ccc2c(c1)OCCCO2	none (no result: pCIP destab, AI-2 QS mod, T cruzi inh)
CCOC(=O)c1[nH]c(COC(=O)CCCOc2ccccc2)c(C(=O)OCC)c1C	none
COC(=O)C(Cc1cnc(Cl)s1)(C(=O)OC)c1ccc([N+](=O)[O-])cc1[N+](=O)[O-]	T cruzi inh 56.7

Screening results: PubChem BioAssay, several laboratories
